Experimental data taken from ChEMBL document CHEMBL1137397, “Identification of selective, nonpeptidic nitrile inhibitors of cathepsin s using the substrate activity screening method” (J Med Chem, 2006).

What was measured:
Cathepsin B = Cathepsin B (Homo sapiens, UniProt P07858); assay: Inhibition of cathepsin B
Outline: (§1)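 Cathepsins B (2 nM), K (10 nM) or L (0.03 nM) in pH 6.1 phosphate/NaCl/DTT/EDTA/Tween-20 buffer. Preincubated 5 min at 37 °C with five inhibitor levels (10-90% inhibition), in duplicate. Cbz-Phe-Arg-AMC added at 5 and 2.5 µM (B, K) or 0.6 and 0.3 µM (L). AMC read at ex 355/em 450 nm for 5 min. Ki by Dixon plot.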

Cathepsin K = biological target: T1, Cathepsin K (Homo sapiens, UniProt P43235); assay: Inhibition of cathepsin K; outline: as §1
T1 sequence (P43235 whole entry): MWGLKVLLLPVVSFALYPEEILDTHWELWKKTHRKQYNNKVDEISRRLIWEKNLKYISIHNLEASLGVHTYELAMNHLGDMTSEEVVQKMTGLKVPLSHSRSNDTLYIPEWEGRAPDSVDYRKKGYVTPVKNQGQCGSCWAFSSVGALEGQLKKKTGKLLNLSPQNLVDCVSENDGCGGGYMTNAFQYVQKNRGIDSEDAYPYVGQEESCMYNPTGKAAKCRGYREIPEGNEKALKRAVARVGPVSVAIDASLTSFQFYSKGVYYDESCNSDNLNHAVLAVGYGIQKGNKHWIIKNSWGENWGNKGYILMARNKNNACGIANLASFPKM

Cathepsin S = Cathepsin S (Homo sapiens, UniProt P25774); assay: Inhibition of cathepsin S
Outline: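 Cathepsin S at 0.6 nM in pH 6.1 100 mM sodium phosphate with 100 mM NaCl, 1 mM DTT, 1 mM EDTA and 0.001% Tween-20. Enzyme preincubated 5 min at 37 °C with five inhibitor concentrations (10-90% inhibition), in duplicate. Cbz-Leu-Arg-AMC added at 5 and 2.5 µM, then AMC read (ex 355/em 450 nm) over 5 min. Ki by Dixon method.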

Procathepsin L = Procathepsin L (Homo sapiens, UniProt P07711); assay: Inhibition of cathepsin L; outline: as §1
Chain of Procathepsin L (P07711 whole entry): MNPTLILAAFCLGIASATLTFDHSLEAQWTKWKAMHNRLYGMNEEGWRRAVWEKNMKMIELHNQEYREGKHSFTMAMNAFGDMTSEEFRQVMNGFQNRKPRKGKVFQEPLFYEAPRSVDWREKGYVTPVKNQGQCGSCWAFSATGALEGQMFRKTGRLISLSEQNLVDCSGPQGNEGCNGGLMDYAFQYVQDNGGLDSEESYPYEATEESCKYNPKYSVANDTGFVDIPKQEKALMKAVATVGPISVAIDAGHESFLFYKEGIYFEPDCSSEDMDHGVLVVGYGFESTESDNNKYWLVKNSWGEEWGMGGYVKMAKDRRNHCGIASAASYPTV

Chain of Cathepsin S (P25774 whole entry): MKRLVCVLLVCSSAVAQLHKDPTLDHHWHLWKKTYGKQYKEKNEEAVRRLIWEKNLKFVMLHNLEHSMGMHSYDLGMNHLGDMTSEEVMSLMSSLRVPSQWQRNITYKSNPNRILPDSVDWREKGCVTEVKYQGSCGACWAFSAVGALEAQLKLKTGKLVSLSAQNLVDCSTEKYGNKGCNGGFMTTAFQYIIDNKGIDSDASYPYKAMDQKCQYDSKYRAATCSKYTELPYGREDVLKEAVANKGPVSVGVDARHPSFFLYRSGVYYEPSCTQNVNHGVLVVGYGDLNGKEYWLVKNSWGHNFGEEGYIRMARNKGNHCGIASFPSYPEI

IC50 (Cathepsin B) [µM]	Ki (Cathepsin B) [µM]	Ki (Cathepsin K) [µM]	Ki (Cathepsin S) [µM]	IC50 (Procathepsin L) [µM]	Ki (Procathepsin L) [µM]	IC50 (Cathepsin K) [µM]	Compound
> 10	> 10	1.7	0.018	> 10	> 10		CCCC[C@@H](C#N)n1cc([C@@](C)(NC(=O)c2ccsc2)C2CCCCC2)nn1
> 10	> 10	0.43	0.42	> 10	> 10		CCCC[C@@H](C#N)n1cc([C@@](C)(NC(=O)c2ccsc2)C(C)C)nn1
> 10	> 10	0.88	1.2	> 10	> 10		CCCC[C@@H](C#N)n1cc([C@@](C)(NC(=O)c2ccccc2)C(C)C)nn1
> 10	> 10	> 10	0.2	> 10	> 10	> 10	CCCC[C@@H](C#N)n1cc([C@@](C)(NC(=O)c2ccccc2)C2CCCCC2)nn1
		> 15	0.015	> 15	> 15	> 15	CCCC[C@@H](C#N)n1cc([C@@](C)(NC(=O)c2ccsc2)C2CCC(C)CC2)nn1 (stereo not given in full)
